Assay results pooled from the literature.
Compare with care: the assays were run in different laboratories.
PIK3CA: Phosphatidylinositol 4,5-bisphosphate 3-kinase catalytic subunit alpha isoform (PIK3CA, Homo sapiens, UniProt P42336)
PIK3CB: Phosphatidylinositol 4,5-bisphosphate 3-kinase catalytic subunit beta isoform (PIK3CB, Homo sapiens, UniProt P42338)
KDR: Vascular endothelial growth factor receptor 2 (KDR, Homo sapiens, UniProt P35968)

| SMILES | target | test | IC50 |
| --- | --- | --- | --- |
| O=C(Nc1nnc(-c2ccc3c(c2)OCCO3)o1)c1ccc(C(=O)c2ccccc2)cc1 | PIK3CA | enzyme activity, inhibitor, ADP detection | 470 nM |
| O=C(CCc1ccc(Cl)cc1)N1C(=O)C(=Nc2ccc(Cl)cc2Br)c2ccccc21 | PIK3CB | enzyme activity, inhibitor, ADP detection | 810 nM |
| O=[N+]([O-])c1ccc(O)c(C=NNc2ccc(C(F)(F)F)cc2)c1 | KDR | enzyme activity, inhibitor, ATP luminescence | 20700 nM |
| Cc1ccc(CN2C(=O)C(=Nc3c(C(C)C)cccc3C(C)C)c3ccccc32)cc1 | PIK3CA | enzyme activity, inhibitor, ADP detection | 319 nM |
| CN(C)C(=O)c1cc2cnc(Nc3cc(C(F)(F)F)c(-c4ccc5c(=O)cc(N6CCOCC6)oc5c4)cn3)nc2n1C1CCCC1 | PIK3CA | enzyme activity, inhibitor, radiometric | > 10000 nM |
| O=[N+]([O-])c1cc(Br)c(O)c(C=NNc2ccc(C(F)(F)F)cc2)c1 | KDR | enzyme activity, inhibitor, ATP luminescence | 8950 nM |
| O=C(O)CC[C@H](NC(=O)N[C@@H](CCCCNC(=O)[C@H](Cc1ccc2ccccc2c1)NC(=O)[C@H]1CC[C@H](CNC(=O)CN2CCN(CC(=O)O)CCN(CC(=O)O)CCN(CC(=O)O)CC2)CC1)C(=O)O)C(=O)O | Glutamate carboxypeptidase 2 (FOLH1, Homo sapiens, UniProt Q04609) | ligand displacement in cells, radioligand | 7.8 nM |
| O=C1C(=Nc2ccccc2Br)c2ccccc2N1Cc1ccccc1 | PIK3CB | enzyme activity, inhibitor, ADP detection | 16.6 nM |
| CN(C)C(=O)c1cc2cnc(Nc3ccc(-c4cccc5c(=O)cc(N6CCOCC6)oc45)cn3)nc2n1C1CCCC1 | PIK3CA | enzyme activity, inhibitor, radiometric | > 10000 nM |
| O=[N+]([O-])c1cc(Br)c(O)c(C=NNc2ccccc2)c1 | KDR | enzyme activity, inhibitor, ATP luminescence | 5400 nM |
| CC(=O)OC[C@H]1O[C@@H]([S-])[C@H](OC(C)=O)[C@@H](OC(C)=O)[C@@H]1OC(C)=O.CCP(CC)CC.[Au+] | Thioredoxin reductase 1, cytoplasmic (TXNRD1, Homo sapiens, UniProt Q16881) | enzyme activity, inhibitor, absorbance | 397 nM |
| CN(C)C(=O)c1cc2cnc(Nc3cc(C(=O)O)cc(-c4cccc5c(=O)cc(N6CCOCC6)oc45)c3)nc2n1C1CCCC1 | PIK3CA | enzyme activity, inhibitor, radiometric | 1590 nM |
| O=C1C(=Nc2ccc(Cl)cc2)c2ccccc2N1Cc1ccc([N+](=O)[O-])cc1 | PIK3CB | enzyme activity, inhibitor, ADP detection | 7.73 nM |
| COc1ccc(-c2cc(=O)c3ccc(Nc4ncc5cc(C(=O)N(C)C)n(C6CCCC6)c5n4)cc3o2)cc1 | PIK3CA | enzyme activity, inhibitor, radiometric | > 10000 nM |
| O=C1C(=Nc2ccccc2I)c2ccccc2N1Cc1ccc(Br)cc1 | PIK3CB | enzyme activity, inhibitor, ADP detection | 435 nM |
| CN(C)C(=O)c1cc2cnc(Nc3cncc(-c4ccc5c(=O)cc(N6CCOCC6)oc5c4)c3)nc2n1C1CCCC1 | PIK3CA | enzyme activity, inhibitor, radiometric | 260 nM |
| Cc1cccc(N=C2C(=O)N(Cc3ccccc3)c3ccccc32)c1 | PIK3CA | enzyme activity, inhibitor, ADP detection | 8.64 nM |
| O=C(O)[C@H]1O[C@@H](Oc2cc3oc(-c4ccc(O)cc4)cc(=O)c3c(O)c2O)[C@H](O)[C@@H](O)[C@@H]1O | KDR | enzyme activity, inhibitor, TR-FRET | 8350 nM |
| O=C1Nc2ccccc2C1=Nc1cccc(Cl)c1 | PIK3CB | enzyme activity, inhibitor, ADP detection | 511 nM |
| COc1ccc(-c2cc(=O)c3cccc(Nc4ncc5cc(C(=O)N(C)C)n(C6CCCC6)c5n4)c3o2)cc1 | PIK3CA | enzyme activity, inhibitor, radiometric | > 10000 nM |
| O=[N+]([O-])c1cc(Br)c(O)c(C=NNc2ccc(Br)cc2)c1 | KDR | enzyme activity, inhibitor, ATP luminescence | 7070 nM |
| CNC(=O)[C@H](Cc1c[nH]c2ccccc12)NC(=O)[C@@H](CC(=O)NO)CC(C)C | Macrophage metalloelastase (MMP12, Homo sapiens, UniProt P39900) | enzyme activity, inhibitor | 0.328 nM |
| Cc1nc2c(F)cc(-c3ccnc(Nc4ccc5c(=O)cc(N6CCOCC6)oc5c4)n3)cc2n1C(C)C | PIK3CA | enzyme activity, inhibitor, radiometric | 2130 nM |
| O=[N+]([O-])c1ccc(O)c(C=NNc2ccc(Br)cc2)c1 | KDR | enzyme activity, inhibitor, ATP luminescence | 12600 nM |
| COc1cc(N=C2C(=O)N(Cc3ccccc3)c3ccccc32)cc(OC)c1 | PIK3CA | enzyme activity, inhibitor, ADP detection | 7.31 nM |
| COc1ccc(-c2oc3cc(Nc4ncc5cc(C(=O)N(C)C)n(C6CCCC6)c5n4)ccc3c(=O)c2F)cc1 | PIK3CA | enzyme activity, inhibitor, radiometric | > 10000 nM |
| C[C@@H]1O[C@@H](O[C@H]2[C@H](Oc3cc(O)c4c(=O)cc(-c5ccc(O)cc5)oc4c3)O[C@H](CO)[C@@H](O)[C@@H]2O)[C@H](O)[C@H](O)[C@H]1O | KDR | enzyme activity, inhibitor, TR-FRET | > 40000 nM |
